dFosB act: mouse delta FosB homodimer activation | P13346 | purified delta FosB, TAMRA-CDK5 oligo fluorescence polarization; percent of positive-control signal above neutral wells | activation, % at 25 µM | 340,000 tested, 0.99% active | AID 493131;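 active means mean activation above about 17%, with every replicate also reaching it, limit read from the data, passing the limit was not always enough; inconclusive means only one of the two conditions met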
Target sequence (P13346 whole entry, looked up): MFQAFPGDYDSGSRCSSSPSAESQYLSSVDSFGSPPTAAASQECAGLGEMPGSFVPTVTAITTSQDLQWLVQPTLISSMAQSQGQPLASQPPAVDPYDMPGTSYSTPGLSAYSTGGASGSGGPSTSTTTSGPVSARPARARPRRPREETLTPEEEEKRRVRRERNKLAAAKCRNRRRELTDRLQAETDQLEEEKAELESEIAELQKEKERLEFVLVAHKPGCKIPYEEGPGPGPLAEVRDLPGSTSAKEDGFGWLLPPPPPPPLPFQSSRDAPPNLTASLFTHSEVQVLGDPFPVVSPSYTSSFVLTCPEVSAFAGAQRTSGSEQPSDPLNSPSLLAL
Cneo AK release: Cryptococcus neoformans lysis via adenylate kinase release; C. neoformans lysis, adenylate kinase release luminescence, 4 h; normalised: neutral wells 0, clomiphene wells 100; lysis activity, % at 15 µM; 360,000 tested, 0.2% active;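 active means mean lysis activity across replicates of at least 80%, whatever share of replicates individually reach that level; inactive means mean lysis activity below 80%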
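Test system: log-phase Cryptococcus neoformans yeast cells; Quantity: yeast cell density of 5 × 10^6 cells/mL; Buffer or medium: YPD; Doses: single compound concentration per well; Timing: 4 h at 37 °C static, read 1 h later; Measured by: AK luminescence; Read-out basis: lysis from increased AK signal; Control set: Clomiphene as positive control.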
GSIS activator: primary screen for activators of insulin secretion dependent on glucose, INS-1E cells, GLuc reporter luminescence; INS-1E GLuc reporter insulin secretion, 2-3 h; activation, % at 16.6 µM; 370,000 tested, 0.61% active; AID 743287;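 active means lowest replicate activation of at least 40%, so every replicate reaches that level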;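 further: 0% = median of neutral control wells and 100% = median of IBMX positive control wells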
PAX8 inh HTS: inhibitors of PAX8 transcriptional activity in RMG-I cells. RMG-I TPO-luciferase reporter, SteadyGlo, 24 h. 360,000 tested, 1.2% active. AID 652154. inhibition, % at 12.6 µM;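 active means mean replicate inhibition at least 60% with every replicate also reaching 60%; inconclusive means only one of the two criteria is met; inactive means mean below 60% and not all replicates reaching 60%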;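 further: luciferase light reporting Pax8 driven TPO promoter activity; plate controls were median of neutral control wells for no effect and mitoxantrone controls for full effect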
HIV Env fusion: inhibitors of HIV Env-mediated cell fusion; 360,000 tested, 1.1% active; HeLa-JRFL Env/CEM21 cell fusion, luciferase; inhibition, % at 12.3 µM;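 active means mean replicate inhibition score of at least 50 and every replicate individually at or above 50; inconclusive means only one of the two criteria met; inactive means mean below 50 and not all replicates reaching 50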;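 further: 0% = plate neutral controls and 100% = maraviroc near 300 nM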
CDK5 p35 inh: CDK5/p35 (human) kinase inhibition. Q00535+Q15078. Recombinant CDK5/p35, ADP-Glo luminescence, 60 min. inhibition, % at 10 µM. 330,000 tested, 0.01% active. AID 488839;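 active means highest replicate inhibition of at least 50% and at least 75% of replicates reaching 50%; inconclusive means only one of the two criteria met; inactive means both criteria failed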;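 further: plate controls were DMSO neutral control for no effect and GW8510 at 10 µM for full effect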
An asterisk follows results filed as active; u = inconclusive; x = no result given; [ ] = remark or other dose. This is a sample that favours compounds with a hit; in the whole collection about 2.9% have one here.

SMILES	dFosB act	Cneo AK release	GSIS activator	PAX8 inh HTS	HIV Env fusion	CDK5 p35 inh
N#C[C@H]1[C@@H](c2ccc(/C=C/c3ccccc3)cc2)[C@@H](CO)N1C(=O)Nc1ccccc1F	x	-2	9	17	x	x
O=C(C[C@@H]1C[C@H]2c3cc(NC(=O)C4CCOCC4)ccc3O[C@H]2[C@@H](CO)O1)NCc1ccc(Oc2ccccc2)cc1	x	-5	30	-6	-19[16.7 µM]	x
CC(=O)N(C)C[C@H]1Oc2ncc(C#CC3(O)CCCC3)cc2C(=O)N([C@H](C)CO)C[C@H]1C	x	4	2	x	22[16.7 µM]	x
COc1ccc(-c2nn(C)c(=O)c3ccccc23)cc1NC(=O)COc1ccc(C)cc1	-6	2	-25	6	57*	0
CCN(CC)CCOC(=O)c1ccc(N/C=C(/C#N)c2nc(-c3cc4ccccc4oc3=O)cs2)cc1	39*	1	6	-1	-2	2
CO[C@H]1CN(C)C(=O)c2cc(C#N)ccc2OC[C@@H]2O[C@H](CC[C@H]2OC)CCN(C)C(=O)[C@H]1C	x	7	-2	6	0[16.7 µM]	x
COc1cc2c3c(c1)C(C)=CC(C)(C)N3C(=O)C2=O	-9	x	-16	8	-16	-3
CCCCN(C(=O)c1cc(S(=O)(=O)N2CCOCC2)ccc1Cl)c1c(N)n(CC(C)C)c(=O)[nH]c1=O	-12	x	1	3	59*	0
C[C@@H]1CCCCO[C@@H](CN(C)S(C)(=O)=O)[C@@H](C)CN([C@H](C)CO)C(=O)c2cc(NC(=O)Nc3ccc4c(c3)OCO4)ccc2O1	x	1	8	x	0[16.7 µM]	x
COc1ccc(CO/N=C/c2c(C)[nH]c(=O)[nH]c2=O)cc1	-16	4	44*	x	x	-1
C(=N\Nc1nc2ccccc2s1)/c1ccccn1	x	x	11	88*	-2	x
CC1=[N+](C)c2c(ccc3cccnc23)C1(C)C	4	x	-67	85*	34	1
C[C@H](CO)N1C[C@H](C)[C@H](CN(C)S(=O)(=O)c2cccs2)OCCCC[C@H](C)Oc2ccc(NC(=O)CCC(F)(F)F)cc2C1=O	x	3	-9	14	5[16.7 µM]	x
C[C@H]1CCCCO[C@H](CN(C)C(=O)NC2CCCCC2)[C@@H](C)CN([C@@H](C)CO)C(=O)c2cc(NC(=O)Nc3ccc(C(F)(F)F)cc3)ccc2O1	x	-1	2	87*	40[16.7 µM]	x
CO[C@H]1CN(C)C(=O)c2cc(NC(=O)C3CC3)ccc2OC[C@H](C)N(C(=O)c2ccccc2F)C[C@H]1C	x	-1	18	1	-9[16.7 µM]	x
COc1cc(/C=C/C(=O)Nc2nnc(CC(C)C)s2)cc(OC)c1OC	-1	x	-2	-18	57*	0
COc1ccc2c3c([nH]c2c1)[C@@H](CO)N(C(=O)CN1CCOCC1)CC31CN(C(C)=O)C1	x	x	14	x	x	x
N#C[C@@H]1[C@H](c2ccc(C#CC3(O)CCCC3)cc2)[C@H](CO)N1C(=O)C1CCC1	x	-3	12	17	12[16.7 µM]	x
C[C@H]1CN([C@@H](C)CO)C(=O)c2cc(NS(=O)(=O)c3cccs3)ccc2O[C@H]1CN(C)C(=O)Nc1ccccc1	x	-4	4	-9	-1[16.7 µM]	x
O=C(NCC1OCCc2ccccc21)c1ccc(NC(=O)c2ccc(Cl)cc2)cc1 (stereo not given)	-6	-2	249*	34	u	2
COc1ccc(-c2nnn(CC(=O)N(Cc3cccs3)C(C)C(=O)NC3CCCC3)n2)cc1OC (stereo not given)	-3	2	x	x	78*	0
C=C[C@@]1(C)CC(=O)[C@]2(O)[C@@]3(C)[C@@H](O)CCC(C)(C)[C@@H]3[C@H](O)[C@H](OC(C)=O)[C@@]2(C)O1	1	-1	99*	-47	x	1
N#CC(C#N)=C1C=CC=CN1/C(=C\c1ccco1)C(=O)c1ccc(Br)cc1	0	x	65	102*	-287	2
C[C@H]1CN([C@@H](C)CO)C(=O)c2cccc(NS(C)(=O)=O)c2O[C@@H]1CN(C)Cc1ccc(-c2ccccc2)cc1	x	111*	3	21	12[16.7 µM]	x
Cc1ccc(S(=O)(=O)N(C)C[C@H]2OCc3cnnn3CCCC(=O)N([C@@H](C)CO)C[C@@H]2C)cc1	x	-2	6	-6	x	x
SMILES	dFosB act	Cneo AK release	GSIS activator	PAX8 inh HTS	HIV Env fusion	CDK5 p35 inh
C[C@@H]1CN([C@H](C)CO)C(=O)c2cc(-c3cccnc3)cnc2O[C@@H]1CN(C)C(=O)Nc1ccc2c(c1)OCO2	x	0	1	x	-2[16.7 µM]	x
O=C(NCc1ccco1)c1ccc(Cn2c(=O)c3ccccc3n(Cc3cccc(F)c3)c2=O)cc1	2	0	x	x	85*	1
CCN(CC)CCOC(=O)c1ccc(N/C=C(/C#N)c2nc(-c3ccc(OC)cc3)cs2)cc1	u	x	24	-45	14	2
O=C(Nc1ccc([N+](=O)[O-])cc1NC(=O)c1ccccc1)c1ccccc1	2	1	85*	6	-5	0
CC[C@@]12C(=O)N(c3cccc(Br)c3)C(=O)N1[C@H](c1ccc(Br)cc1)[C@@H]1C(=O)N(C(C)(C)C)C(=O)[C@@H]12	-1	0	8	-6	-11	0
CNc1nc(OCC#N)nc(N2CCCCC2)n1	-3	x	44*	3	1	0
C[C@@H]1CCCCO[C@@H](CN(C)S(=O)(=O)c2ccccc2)[C@@H](C)CN([C@H](C)CO)C(=O)c2cc(NC(=O)c3ccccc3)ccc2O1	x	-6	32	9	-33[16.7 µM]	x
C[C@@H]1CN([C@@H](C)CO)S(=O)(=O)c2ccc(-c3ccccc3)cc2O[C@@H]1CN(C)Cc1cccc(F)c1	x	7	-7	x	u	x
CC1=CC(=C2C(=O)c3ccccc3C2=O)C=C(C)O1	-14	x	27	-15	-33	-1
O=c1oc2ccccc2cc1-c1cn2ccccc2n1	-5	x	-19	71*	36	5
CC(C)C[C@@H](CN1CCCC1CN1C(=S)NC[C@@H]1Cc1ccc(O)cc1)N1C[C@H](Cc2ccc(O)cc2)N(CCc2ccccc2)C1=S (stereo not given in full)	u	0	96	71*	-12	1
COc1ccc(-c2cnc3c(NC=O)cc(-c4ccc(F)cc4)cn23)cc1OC	x	-1	x	69*	-75	x
CN1C(=O)c2cc(NC(=O)Nc3ccccc3F)ccc2OC[C@H]2O[C@H](CC(=O)O)CC[C@@H]21	x	-1	7	10	5[16.7 µM]	x
Cc1cnc2c(N)cc(C)c(C)c2c1	x	7	x	44	77*	x

Assay outcomes (PubChem)
